Test results as given in PubChem BioAssay.
Records with an inconclusive call do not appear.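 How the source made its calls, unless noted: active means cell viability at or below a set limit in both duplicate runs, the limit being the all-compound median minus 4 SD (cut at about 23% in these data, passing the limit was not always enough); inconclusive means no clear call, values can overlap the other calls; inactive means the rest.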

Legend:
[1] = OD615 S. cerevisiae growth inhibition, permissive medium, pilot counter-assay, permissive growth control for S. cerevisiae lifespan shortening project (AID 705;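 active means growth inhibition above 25% in both replicates, a cutoff set 3 SD above the mean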); conditions: OD615, 24 h, at 10 µM, active compounds read high
How it was run: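 Material: engineered DeaD yeast; compound dosing: one dose 10 µM, DMSO 0.25% final; measure: yeast growth inhibition indicated by reduced 24 h OD615; detection: OD615 turbidity read; incubation: cells pre-grown 4 h, then 24 h compound exposure, 30 °C humidified; medium: permissive synthetic complete medium with raffinose and galactose carbon sources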

[2] = Restrictive medium S. cerevisiae growth inhibition, OD615, pilot screen of yeast lifespan reduction project, restrictive growth control (AID 706;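 active means growth inhibition above a set limit, 3 SD over mean compound inhibition, in both replicates, cut at about 43% in these data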;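 further: modified DeaD lifespan yeast strain shifted to restrictive glucose medium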); conditions: OD615, 48 h, at 10 µM, active compounds read high
How it was run: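 material = engineered S. cerevisiae DeaD strain | medium = glucose-based CSMM-D restrictive medium | times = 4 h pre-incubation, 48 h exposure at 30 °C | technique = OD615 absorbance reading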

[3] = viability gain of MRP-1-high H69AR cells under doxorubicin, pilot screen, MRP-1 activator project, CellTiter-Glo, duplicate (AID 807;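 active means viability increase at or above a cutoff of the median across tested compounds plus 3 SD, cut at about 8.5% in these data, passing the limit was not always enough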;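 further: compound pretreatment 18-22 h then 72 h combined with doxorubicin; 0% = doxorubicin alone and 100% = vehicle without doxorubicin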); conditions: H69AR viability with doxorubicin, CellTiter-Glo luminescence; at 10 µM; active compounds read high
[4] = growth suppression of beta-catenin knockout HCT116, pilot screen, human colon tumor cells (AID 823); conditions: CellTiter-Glo, 60 h, at 10 µM, active compounds read low;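 further: 0% = wells killed by 20 µM Hyamine and 100% = untreated DMSO cell wells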
[5] = growth suppression of PTEN-deleted HCT116, pilot screen, cell-based, HCT116 clonal line, CellTiter-Glo (AID 824;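 active means viability at or below 27.92% in each of two runs, the all-compound median minus 4 SD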;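 further: 0% = 20 µM Hyamine control and 100% = vehicle cell control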); conditions: 60 h, at 10 µM, active compounds read low
[6] = inhibitors of the yeast RAM network, pilot screen, dse1pr::URA3 reporter, 5-FOA selection (AID 869;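 active means inhibition over a set limit, the all-compound mean plus 3 SD, in both replicate runs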;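 further: 0% = DMSO wells with no growth and 100% = 10 µM 1-NA-PP1 with full growth; RAM network block rescues cells from 5-FOA so hits raise OD615 growth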); conditions: S. cerevisiae dse1pr::URA3 5-FOA growth, OD615, 2 d; at 10 µM; active compounds read high; strain carries analog-sensitive mutant Cbk1 kinase
[7] = RAM signaling pathway blockade in yeast – S. cerevisiae, Pdr1DBD-CYC8 efflux-inhibited sensitized strain, primary screen (AID 1298;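 active means RAM network inhibition above 8.4% in each of two replicates, 3 SD over the compound average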;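 further: 0% = DMSO untreated cells without growth and 100% = 10 µM 1-NA-PP1 full growth; higher means more yeast growth rescued from 5-FOA killing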); conditions: S. cerevisiae cbk1-as DSE1-URA3 strain, 5-FOA growth OD615, 2 d; at 50 µM; active compounds read high

O=C(Nc1ccc(Br)cc1F)c1ccc2c(c1)N(Cc1ccccc1)C(=O)CS2=O (configuration not stated)
inactive: growth inhibition [1] -7.48% | growth inhibition [2] 1.12% | viability increase [3] -0.49% | viability [4] 81.1% | viability [5] 67.8% | inhibition [6] 2.64% | RAM network inhibition [7] 2.84%

CCOC(=O)C1CCN(S(=O)(=O)c2ccc(OCC)cc2)CC1
inactive: growth inhibition [1] -6.07% | growth inhibition [2] -13.5% | viability increase [3] -2.24% | viability [4] 92% | viability [5] 94.4% | inhibition [6] 0.575% | RAM network inhibition [7] 6.62%

CC(C)CCN(C)C1CCN(C(=O)Nc2c(F)cccc2F)CC1
inactive: growth inhibition [1] 0.53% | growth inhibition [2] -12.6% | viability increase [3] -3.34% | viability [4] 90.6% | viability [5] 91.7% | inhibition [6] 1.56% | RAM network inhibition [7] 0.26%

O=C(CSc1ccc2c(c1)OCCO2)NC(=O)NC1CCCC1
inactive: growth inhibition [1] -2.04% | growth inhibition [2] 2.58% | viability increase [3] -1.38% | viability [4] 87.7% | viability [5] 91.3% | inhibition [6] 0.535% | RAM network inhibition [7] -1.28%

c1ccc(-n2cnnc2SCc2cn3ccccc3n2)cc1
inactive: growth inhibition [1] 5.34% | growth inhibition [2] 20.6% | viability increase [3] -4.4% | viability [4] 101% | viability [5] 95.6% | inhibition [6] 1.19% | RAM network inhibition [7] 7.66%

COc1ccc(Cl)cc1N(CC(=O)N1CCN(Cc2ccccc2)CC1)S(C)(=O)=O
inactive: growth inhibition [1] -5.27% | growth inhibition [2] -11.1% | viability increase [3] -0.51% | viability [4] 95.9% | viability [5] 92.8% | inhibition [6] 1.38% | RAM network inhibition [7] 0.41%

COc1ccc(-c2nc3n(n2)C(c2ccccc2Cl)C(C(N)=O)=C(C)N3)cc1 (configuration not stated)
inactive: growth inhibition [1] -14.2% | growth inhibition [2] 0.71% | viability increase [3] -0.48% | viability [4] 96.9% | viability [5] 96.2% | inhibition [6] 1.66% | RAM network inhibition [7] -1.36%

CCOc1cc(-c2cc(N)n[nH]2)cc(OCC)c1OCC
inactive: growth inhibition [1] -14.5% | growth inhibition [2] -8.22% | viability increase [3] -2.48% | viability [4] 104% | viability [5] 91.5% | inhibition [6] 0.37% | RAM network inhibition [7] 0.35%

Cc1ccccc1Cn1c(CN2CCN(c3ccc(F)cc3)CC2)nc2c1c(=O)n(C)c(=O)n2C
inactive: growth inhibition [1] -12.2% | growth inhibition [2] -17.1% | viability increase [3] -3.7% | viability [4] 94.4% | viability [5] 92.2% | inhibition [6] 2.51% | RAM network inhibition [7] 7.93%

O=C(O)c1ccc(-n2nnnc2SCc2ccccc2F)cc1
inactive: growth inhibition [1] -13.7% | growth inhibition [2] 6.63% | viability increase [3] 1.71% | viability [4] 105% | viability [5] 102% | inhibition [6] 2.46% | RAM network inhibition [7] 9.03%

CC(=O)NCC(=O)OCC(=O)c1ccc(C)cc1
inactive: growth inhibition [1] 1.93% | growth inhibition [2] -5.04% | viability increase [3] -0.54% | viability [4] 97.6% | viability [5] 94.9% | inhibition [6] 1.21% | RAM network inhibition [7] -0.06%

Nc1nonc1/C(=N/O)N1CCN(CCO)CC1
inactive: growth inhibition [1] 1.46% | growth inhibition [2] -1.22% | viability increase [3] 0% | viability [4] 104% | viability [5] 100% | inhibition [6] 1.46% | RAM network inhibition [7] 0.95%

O=C(CSc1nccn1-c1ccc(Cl)cc1)NCc1ccc2c(c1)OCO2
inactive: growth inhibition [1] -14.6% | growth inhibition [2] -8.19% | viability increase [3] -0.8% | viability [4] 96.3% | viability [5] 89.5% | inhibition [6] 1.3% | RAM network inhibition [7] 2.26%

CC1CC(C)CN(C(=O)CSc2nnc(-c3ccc(F)cc3)o2)C1 (configuration not stated)
inactive: growth inhibition [1] -2.08% | growth inhibition [2] 5.43% | viability increase [3] -0.28% | viability [4] 94.5% | viability [5] 99.8% | inhibition [6] 0.645% | RAM network inhibition [7] 2.78%

CCc1ccccc1NC(=O)c1cc(C2CC2)on1
inactive: growth inhibition [1] -12.1% | growth inhibition [2] 6.47% | viability increase [3] -0.65% | viability [4] 93.2% | viability [5] 91.8% | inhibition [6] 0.045% | RAM network inhibition [7] 3.34%

CCC(C)NC(=O)C1CCN(S(=O)(=O)c2cccc3cccnc23)CC1 (configuration not stated)
inactive: growth inhibition [1] -3.39% | growth inhibition [2] 1.06% | viability increase [3] 0.26% | viability [4] 108% | viability [5] 101% | inhibition [6] 2.05% | RAM network inhibition [7] 4.76%

c1nc(N2CCCCC2)c2[nH]cnc2n1
inactive: growth inhibition [1] -2.33% | growth inhibition [2] -9.23% | viability increase [3] -5.39% | viability [4] 113% | viability [5] 102% | inhibition [6] 1.4% | RAM network inhibition [7] 2.24%

CC(C)Cc1nc(C(N)=O)c2[nH]c(=O)n(-c3ccc(F)cc3)c2n1
inactive: growth inhibition [1] -21.3% | growth inhibition [2] -27.8% | viability increase [3] -2.13% | viability [4] 100% | viability [5] 91.2% | inhibition [6] 3.68% | RAM network inhibition [7] 8.63%

CCOC(=O)c1ccc(N2C(=O)CC(N3CCN(Cc4ccccc4)CC3)C2=O)cc1 (configuration not stated)
inactive: growth inhibition [1] -18.6% | growth inhibition [2] -15.4% | viability increase [3] 0.7% | viability [4] 101% | viability [5] 103% | inhibition [6] 0.175% | RAM network inhibition [7] 2.65%

O=C(NCCN1CCCCC1)c1ccc2c(c1)OCCO2
inactive: growth inhibition [1] -9.66% | growth inhibition [2] -10.3% | viability increase [3] -1.4% | viability [4] 102% | viability [5] 99% | inhibition [6] 1.86% | RAM network inhibition [7] 2.64%

Cc1cccc(-n2ncc3c(N4CCC(C)CC4)ncnc32)c1
inactive: growth inhibition [1] -5.82% | growth inhibition [2] 10.6% | viability increase [3] 4.21% | viability [4] 81.4% | viability [5] 82.9% | inhibition [6] -0.31% | RAM network inhibition [7] 1.32%

COc1ccccc1C(=O)N(Cc1nc(-c2ccc(Cl)cc2)no1)C(C)C
inactive: growth inhibition [1] -17.9% | growth inhibition [2] -20.1% | viability increase [3] 1.78% | viability [4] 69% | viability [5] 71.3% | inhibition [6] 0.605% | RAM network inhibition [7] 6.95%

CCOC(=O)C1=C(C)Nc2nc(C)nn2C1c1cc(OC)ccc1OC (configuration not stated)
inactive: growth inhibition [1] 3.21% | growth inhibition [2] 4.81% | viability increase [3] -1.53% | viability [4] 108% | viability [5] 100% | inhibition [6] -1.1% | RAM network inhibition [7] -0.16%

Cc1c(/C=N/n2cnnc2)c2ccccc2n1C
inactive: growth inhibition [1] -2.21% | growth inhibition [2] 11.6% | viability increase [3] -1.49% | viability [4] 98.7% | viability [5] 95.3% | inhibition [6] -0.13% | RAM network inhibition [7] 4.77%

CCC(Sc1nc2ccccc2[nH]1)C(=O)Nc1cc(C)on1 (configuration not stated)
inactive: growth inhibition [1] -13% | growth inhibition [2] -17.9% | viability increase [3] 1.02% | viability [4] 100% | viability [5] 101% | inhibition [6] 1.1% | RAM network inhibition [7] -0.37%

CC(C)(C)SCCNS(=O)(=O)c1ccc(F)cc1
inactive: growth inhibition [1] -4.57% | growth inhibition [2] 3.38% | viability increase [3] 0.35% | viability [4] 94.2% | viability [5] 89.5% | inhibition [6] 0.725% | RAM network inhibition [7] 0.56%

CCOC(=O)c1sc(NC(=O)C2CCCO2)c(C(=O)OCC)c1C (configuration not stated)
inactive: growth inhibition [1] -9.48% | growth inhibition [2] -8.48% | viability increase [3] -2.56% | viability [4] 102% | viability [5] 93% | inhibition [6] 1.31% | RAM network inhibition [7] 2.09%

CC1NC(=O)NC1CCCCC(=O)O (configuration not stated)
inactive: growth inhibition [1] -6.38% | growth inhibition [2] 2.25% | viability increase [3] 1.3% | viability [4] 109% | viability [5] 104% | inhibition [6] 3.06% | RAM network inhibition [7] 2.65%

N#CCCN1CCN(S(=O)(=O)c2ccc(S(=O)(=O)N3CCCC3)cc2)CC1
inactive: growth inhibition [1] 0.995% | growth inhibition [2] 7.04% | viability increase [3] 1.73% | viability [4] 101% | viability [5] 104% | inhibition [6] 1.29% | RAM network inhibition [7] 8.15%

COC(=O)c1cc(OC)c(OC)cc1-n1cnc2cc(OC)c(OC)cc2c1=O
inactive: growth inhibition [1] -8.81% | growth inhibition [2] -0.615% | viability increase [3] -0.58% | viability [4] 97.4% | viability [5] 105% | inhibition [6] 0.665% | RAM network inhibition [7] 0.92%

CC1(C)Oc2ccc3ccc(=O)oc3c2/C(=C/N)C1=O
inactive: growth inhibition [1] -6.37% | growth inhibition [2] -4.45% | viability increase [3] -4.51% | viability [4] 88.5% | viability [5] 81.7% | inhibition [6] 0.535% | RAM network inhibition [7] -0.57%

COCCN1Cc2cccc(C(=O)NCc3ccccn3)c2C1=O
inactive: growth inhibition [1] -2.71% | growth inhibition [2] -0.385% | viability increase [3] -0.59% | viability [4] 103% | viability [5] 110% | inhibition [6] 0% | RAM network inhibition [7] 1.61%

COc1ccc(-c2nc(CSCC(=O)N3CCN(C4CCCCC4)CC3)c(C)o2)cc1OC
inactive: growth inhibition [1] -5.55% | growth inhibition [2] 7.03% | viability increase [3] -1.54% | viability [4] 87.8% | viability [5] 96.3% | inhibition [6] 1.04% | RAM network inhibition [7] 2.38%

CC1(C)CC(=O)c2sc(NC(=O)c3ccco3)nc2C1
inactive: growth inhibition [1] -15% | growth inhibition [2] -0.525% | viability increase [3] -2.54% | viability [4] 94.2% | viability [5] 84.1% | inhibition [6] 0.735% | RAM network inhibition [7] 2.58%

COc1cc(C2C(C(=O)c3cccs3)=C(O)C(=O)N2Cc2ccco2)cc(OC)c1OC (configuration not stated)
inactive: growth inhibition [1] -6.95% | growth inhibition [2] -3.81% | viability increase [3] -4.93% | viability [4] 93.1% | viability [5] 92.4% | inhibition [6] 2.94% | RAM network inhibition [7] 5%

Nc1c(NCc2ccccc2F)c(=O)[nH]c(=O)n1Cc1ccccc1
inactive: growth inhibition [1] 0.38% | growth inhibition [2] -8.14% | viability increase [3] -1.53% | viability [4] 106% | viability [5] 100% | inhibition [6] 0.67% | RAM network inhibition [7] 1%
